# In ChEMBL document CHEMBL3600329, “Synthesis, biological profiling and mechanistic studies of 4-aminoquinoline-based heterodimeric compounds with dual trypanocidal-antiplasmodial activity” (Bioorg Med Chem, 2015):
# Key:
# [1] = tested on: Trypanosoma brucei; test: Trypanocidal activity against bloodstream form of Trypanosoma brucei 221 assessed as inhibition of parasite growth at pH 7.4 after 48 hrs by Spectramax plate reader analysis; type: functional, organism-based; conditions: Trypanosoma brucei, 221, 48 h
# Outline: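 Bloodstream-form T. brucei strain 221 grown at 37 °C in modified Iscove's medium; log-phase cells diluted to 0.25 × 10^5 mL⁻¹, exposed to a range of compound concentrations in triplicate at 37 °C. Resazurin added after 48 h, read after a further 16 h. IC50 and IC90 = concentrations inhibiting growth 50% and 90%; mean of triplicate experiments ± SEM.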
# [2] = tested on: Trypanosoma brucei; test: Selectivity index, ratio of IC50 for inhibition of Trypanosoma brucei recombinant Trypanothione reductase to IC50 for trypanocidal activity against bloodstream form of Trypanosoma brucei 221
# [3] = target: Trypanothione reductase (Trypanosoma brucei brucei, UniProt P39051); test: Inhibition of Trypanosoma brucei recombinant Trypanothione reductase assessed as decrease in (T[SH]2) formation using trypanothione disulfide as substrate after 15 mins by colorimetric analysis
# [4] = Inhibition of beta-haematin formation by microplate reader analysis relative to hemin; type: physicochemical
# Outline: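 Haemin chloride (8 mM stock in DMSO) mixed with serial compound dilutions (0.5-32 mM) in 25% DMSO; formation initiated with 8 M acetate buffer pH 5.0, 18 h at 37 °C. Pellets washed with DMSO, β-haematin dissolved in 0.1 M NaOH, OD 400 nm read versus drug-free controls; BHIA50 expressed as compound equivalents relative to haemin, by linear regression.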
# [5] = tested on: L6; test: Cytotoxicity against rat L6 cells assessed as inhibition of cell growth after 6 days by Spectramax fluorescence plate reader analysis; type: cell-based; conditions: L6, 144 h
# Outline: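 L6 rat skeletal myoblasts seeded at 1×10^4 mL⁻¹ in growth medium containing a range of compound concentrations, incubated 6 days at 37 °C; resazurin added, fluorescence read after a further 8 h. IC50 = concentration inhibiting growth by 50%; mean of triplicate experiments ± SEM.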
# [6] = Selectivity index, ratio of IC50 for rat L6 cells to IC50 for bloodstream form of Trypanosoma brucei 221; type: toxicity, cell-based; conditions: read-out: Ratio IC50
# Outline: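 IC50 ratio, L6 over T. brucei. L6 cells seeded at 1×10^4 mL⁻¹ with compound, 6 days at 37 °C, then resazurin, 8 h more, fluorescence read. Log-phase bloodstream T. brucei 221 in modified Iscove's medium at 0.25 × 105 mL⁻¹, compound range in triplicate, 37 °C; resazurin at 48 h, read after 16 h more.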
# [7] = Selectivity index, ratio of IC50 for rat L6 cells to IC50 for chloroquine-resistant Plasmodium falciparum K1; type: toxicity, cell-based; conditions: read-out: Ratio IC50
# Outline: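 IC50 ratio, L6 over P. falciparum K1. L6 cells seeded at 1×10^4 mL⁻¹ with compound, 6 days at 37 °C, resazurin added, fluorescence after 8 h. Parasites in A+ erythrocytes (2.5% haematocrit, 1% parasitaemia) with twofold dilutions, 48 h at 37 °C in low-oxygen gas; growth read by LDH activity at 550 nm.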
# [8] = target: Acetylcholinesterase (Homo sapiens, UniProt P22303); test: Inhibition of human recombinant AChE using acetylthiocholine iodide as substrate preincubated with enzyme for 20 mins prior to substrate addition by Ellman's method
# Outline: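 Ellman assay in 0.1 M phosphate buffer pH 8.0 with hAChE 0.02 u/mL and 333 µM DTNB. At least 10 inhibitor concentrations, in duplicate, preincubated 20 min at 37 °C. Then 450 µM acetylthiocholine iodide, 5 min at 37 °C; absorbance at 414 nm against an uninhibited sample. IC50 by non-linear regression; mean ± S.E.M. of at least 4 experiments.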
# [9] = Permeability by PAMPA-BBB assay; type: ADME; conditions: read-out: Peff
# Outline: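 Parallel artificial membrane permeation through porcine brain lipid extract, using PBS:EtOH 70:30; effective permeability Pe reported as mean ± SD of three independent experiments.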
# [10] = tested on: Plasmodium falciparum; test: Antiplasmodial activity against chloroquine-resistant Plasmodium falciparum K1 infected in human A+ erythrocytes assessed as inhibition of parasite growth after 48 hrs by LDH assay; type: functional, organism-based; conditions: K1, 48 h
# Outline: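 Ring-stage cultures in human A+ erythrocytes (RPMI 1640, A+ serum, D-glucose), 2.5% haematocrit, 1% parasitaemia; twofold serial dilutions in duplicate, DMSO ≤0.5% final. 48 h at 37 °C under 93% N2/3% O2/4% CO2. Growth read as lactate dehydrogenase activity (APAD, lactate, diaphorase, NBT; 550 nm); % inhibition vs controls; IC50 by linear regression; mean of triplicate experiments.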
# Sequence of Trypanothione reductase (P39051 whole entry): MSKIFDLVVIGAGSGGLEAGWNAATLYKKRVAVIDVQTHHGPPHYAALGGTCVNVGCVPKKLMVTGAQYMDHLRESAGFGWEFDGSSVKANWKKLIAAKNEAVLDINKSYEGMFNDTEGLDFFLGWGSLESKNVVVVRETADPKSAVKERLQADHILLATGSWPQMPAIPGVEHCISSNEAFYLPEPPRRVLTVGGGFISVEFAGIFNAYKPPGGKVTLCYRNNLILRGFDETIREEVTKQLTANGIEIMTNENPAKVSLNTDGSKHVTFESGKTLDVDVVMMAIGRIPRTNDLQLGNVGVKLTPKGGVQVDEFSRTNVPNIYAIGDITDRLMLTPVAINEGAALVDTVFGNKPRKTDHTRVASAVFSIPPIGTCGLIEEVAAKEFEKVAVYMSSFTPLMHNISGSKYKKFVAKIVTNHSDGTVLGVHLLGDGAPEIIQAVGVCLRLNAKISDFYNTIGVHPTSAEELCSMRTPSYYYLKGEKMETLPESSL
# Sequence of Acetylcholinesterase (P22303 whole entry): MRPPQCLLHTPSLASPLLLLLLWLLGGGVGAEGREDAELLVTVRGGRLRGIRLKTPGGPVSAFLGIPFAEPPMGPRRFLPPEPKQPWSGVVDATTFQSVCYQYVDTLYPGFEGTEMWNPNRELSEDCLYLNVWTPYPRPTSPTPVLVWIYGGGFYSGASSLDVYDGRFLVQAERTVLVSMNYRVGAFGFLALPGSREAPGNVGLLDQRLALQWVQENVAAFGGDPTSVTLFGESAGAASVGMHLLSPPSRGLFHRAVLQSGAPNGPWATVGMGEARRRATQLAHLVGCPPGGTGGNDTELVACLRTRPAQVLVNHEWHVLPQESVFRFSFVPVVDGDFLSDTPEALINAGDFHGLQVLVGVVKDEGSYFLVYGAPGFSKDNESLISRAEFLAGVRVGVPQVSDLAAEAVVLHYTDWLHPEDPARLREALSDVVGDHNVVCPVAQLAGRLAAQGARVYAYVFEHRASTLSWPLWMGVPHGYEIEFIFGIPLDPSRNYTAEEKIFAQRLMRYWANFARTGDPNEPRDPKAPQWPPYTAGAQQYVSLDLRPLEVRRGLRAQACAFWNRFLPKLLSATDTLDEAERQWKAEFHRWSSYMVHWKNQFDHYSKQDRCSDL
SMILES,IC50 [1],IC90 [1],Ratio IC50 [2],IC50 [3],IC50 [4],IC50 [5],selectivity ratio [6],selectivity ratio [7],IC50 [8],Papp [9],IC50 [10]
COc1cc2c(cc1OC)CC(CC1CCN(CCCNc3c4c(nc5cc(Cl)ccc35)CC3C=C(C)CC4C3)CC1)C2 (stereo not drawn),170 nM,350 nM,29,4.88 µM,0.42 equiv,2060 nM,12,–,–,–,–
CN(C)[C@@H]1C(O)=C(C(N)=O)C(=O)[C@@]2(O)C(O)=C3C(=O)c4c(O)cccc4[C@@](C)(O)[C@H]3C[C@@H]12 [TETRACYCLINE],–,–,–,–,> 4 equiv,–,–,–,–,–,–
CC1=CC2Cc3nc4ccccc4c(NCCCCCCCCCCNc4c5c(nc6cc(Cl)ccc46)CCCC5)c3C(C1)C2 (stereo not drawn),340 nM,430 nM,–,–,–,1110 nM,3.3,0.25,1.48 nM,17.2 ×10⁻⁶ cm/s,4.36 µM
CC1=C[C@@H]2Cc3nc4cc(Cl)ccc4c(NCCCCCCCNc4c5c(nc6ccccc46)CCCC5)c3[C@H](C1)C2,290 nM,490 nM,–,–,–,< 1000 nM,< 3.4,< 2.2,–,–,0.46 µM
CC1=CC2Cc3nc4cc(Cl)ccc4c(NCCCCCCCCCCCCNc4c5c(nc6cc(Cl)ccc46)CCCC5)c3C(C1)C2 (stereo not drawn),590 nM,770 nM,–,–,–,5580 nM,9.5,< 0.85,3.46 nM,16.8 ×10⁻⁶ cm/s,> 6.6 µM
CC1=CC2Cc3nc4ccccc4c(NCCCCCCCCCCCCNc4c5c(nc6cc(Cl)ccc46)CCCC5)c3C(C1)C2 (stereo not drawn),550 nM,750 nM,–,–,–,2740 nM,5,< 0.4,3.66 nM,11 ×10⁻⁶ cm/s,> 6.9 µM
CC1=CC2Cc3nc4cc(Cl)ccc4c(NCCCCCCCCNc4c5c(nc6ccccc46)CCCC5)c3C(C1)C2 (stereo not drawn),150 nM,290 nM,6,0.87 µM,0.19 equiv,1110 nM,7.4,2.8,–,–,0.39 µM
CC1=CC2Cc3nc4cc(Cl)ccc4c(NCCCCCCCNc4c5c(nc6ccccc46)CCCC5)c3C(C1)C2 (stereo not drawn),240 nM,430 nM,–,–,–,< 1000 nM,< 4.2,< 2.1,–,–,0.47 µM
CC1=CC2Cc3nc4ccccc4c(NCCCCCCCCCCNc4c5c(nc6ccccc46)CCCC5)c3C(C1)C2 (stereo not drawn),240 nM,310 nM,–,–,–,< 1000 nM,< 4.2,< 0.29,6.46 nM,6.3 ×10⁻⁶ cm/s,3.5 µM
CCC1=C[C@@H]2Cc3nc4cc(Cl)ccc4c(NCCCN4CCC(CC5Cc6cc(OC)c(OC)cc6C5)CC4)c3[C@H](C1)C2,260 nM,1330 nM,–,–,–,2150 nM,8.3,2.7,–,–,0.81 µM
CC1=CC2Cc3nc4cc(Cl)ccc4c(NCCCCCCCNc4c5c(nc6cc(Cl)ccc46)CCCC5)c3C(C1)C2 (stereo not drawn),270 nM,430 nM,–,–,–,< 3000 nM,< 11,< 0.44,–,–,> 6.88 µM
CC1=CC2Cc3nc4ccccc4c(NCCCCCCCCCCCCNc4c5c(nc6ccccc46)CCCC5)c3C(C1)C2 (stereo not drawn),210 nM,280 nM,–,–,–,< 1000 nM,< 4.8,< 0.14,10.1 nM,7.3 ×10⁻⁶ cm/s,> 7.3 µM
COc1cc2c(cc1OC)C(=O)C(CC1CCN(CCNc3c4c(nc5ccccc35)CCCC4)CC1)C2 (stereo not drawn),410 nM,880 nM,–,–,–,< 3000 nM,< 7.3,< 0.37,–,–,> 8.15 µM
CC1=CC2Cc3nc4cc(Cl)ccc4c(NCCCCCCCCCCCCNc4c5c(nc6ccccc46)CCCC5)c3C(C1)C2 (stereo not drawn),350 nM,520 nM,–,–,–,1040 nM,3,< 0.15,1.92 nM,10.8 ×10⁻⁶ cm/s,> 6.9 µM
CCC1=CC2Cc3nc4cc(Cl)ccc4c(NCCN4CCC(CC5Cc6cc(OC)c(OC)cc6C5)CC4)c3C(C1)C2 (stereo not drawn),290 nM,700 nM,–,–,–,3550 nM,12,< 0.5,–,–,> 7.14 µM
CC1=C[C@H]2Cc3nc4cc(Cl)ccc4c(NCCCCCCCNc4c5c(nc6ccccc46)CCCC5)c3[C@@H](C1)C2,210 nM,420 nM,–,–,–,730 nM,3.5,2.1,–,–,0.35 µM
CC1=CC2Cc3nc4cc(Cl)ccc4c(N)c3C(C1)C2 (stereo not drawn) [HUPRINE Y],–,–,8.2,5 µM,> 4 equiv,–,–,–,–,–,–
COc1cc2c(cc1OC)CC(CC1CCN(CCNc3c4c(nc5ccccc35)CCCC4)CC1)C2,380 nM,790 nM,–,–,–,< 3000 nM,< 7.9,< 1.2,–,–,2.6 µM
CCN(CC)CCCC(C)Nc1ccnc2cc(Cl)ccc12 (stereo not drawn) [CHLOROQUINE],–,–,–,–,0.14 equiv,–,–,–,–,–,–
CC1=CC2Cc3nc4cc(Cl)ccc4c(NCCCCCCNc4c5c(nc6cc(Cl)ccc46)CCCC5)c3C(C1)C2 (stereo not drawn),560 nM,790 nM,–,–,–,1100 nM,2,0.25,–,–,4.4 µM
